# Experimental data gathered from unrelated publications.
# Each line is one published result; the experiments were not run side by side.
# Target: Cyclin-dependent kinase 16 (CDK16, Homo sapiens, UniProt Q00536)
Compound,assay,conditions,remaining binding
COCCOc1nc(-c2ccc(Cl)nc2)nc2c1CN(C(=O)c1ncn3ccccc13)CC2,"cell-free assay, competition with immobilised ligand",0.1 µM,100%
C[C@@H]1CN(c2ccc3ncc(-c4ccc5[nH]nc(C6CC6)c5c4)n3n2)C[C@H](C)O1,"binding, competition with immobilised ligand",0.5 µM,100%
C[C@@]1(Cc2ccc(C#N)cc2)C(=O)N(c2cc(Cl)cc(Cl)c2)c2ncc(C(=O)NC3(c4nc(C5CCC5)no4)CC3)n21,"cell-free assay, competition with immobilised ligand",1 µM,97%
CN(c1nccc(-c2cnn3ncccc23)n1)C1CC1,binding,1 µM,100%
Cc1cnc(Nc2ccc(C(=O)N3CCC(N4CCCC4)CC3)cc2)nc1-c1cc2ccccc2s1,"binding, competition with immobilised ligand",1 µM,3.9%
CNCc1ccccc1-c1csc([C@H](C)Nc2nc(C)nc3cc(OC)c(OC)cc23)c1,"cell-free assay, competition with immobilised ligand",1 µM,83%
F[C@@H]1CCN(c2nccc(-c3cnn4ncccc34)n2)C1,binding,1 µM,100%
c1cncc(-c2cccc(Nc3nccc(NC4CCCCC4)n3)c2)c1,"binding, competition with immobilised ligand",10 µM,95%
c1cnn2ncc(-c3ccnc(N4CCC45COC5)n3)c2c1,binding,1 µM,97%
COc1cc(-c2cn(C3CCc4c(F)cccc4N(CC(F)(F)F)C3=O)nn2)ccc1-n1cnc(C)c1 (stereo not shown),"cell-free assay, competition with immobilised ligand",1 µM,82%
COc1ncc2cc3ccccc3nc2c1C#N,"cell-free assay, competition with immobilised ligand",5 µM,97%
COc1cnc(Nc2cccc(S(N)(=O)=O)c2)nc1N1CCN(c2ccccc2)CC1,"binding, competition with immobilised ligand",1 µM,79%
O=C(NC[C@@H]1[C@H]2CN(C(=O)OCc3cc(C(F)(F)F)cc(C(F)(F)F)c3)C[C@@H]12)c1ccc2[nH]nnc2c1,"cell-free assay, competition with immobilised ligand",1 µM,100%
N#Cc1ccccc1CSc1nnc2c(n1)[nH]c1ccccc12,"binding, competition with immobilised ligand",10 µM,100%
CN(C)c1ncc(F)c(-c2cnn3ncccc23)n1,binding,1 µM,96%
Nc1ncc2c(n1)-c1c([nH]c3ccc(C#CC4CC4)cc13)CCCC2,"binding, competition with immobilised ligand",1 µM,100%
N[C@@H]1CCN(c2nccc(-c3cnn4ncccc34)n2)C1,binding,1 µM,95%
CC(C)(C)c1ccc(-c2nc(CBr)nn2-c2cccc(O)c2)cc1,"cell-free assay, competition with immobilised ligand",10 µM,69%
O=C(NCCCN1CCOCC1)c1ccc(Nc2ncc(Cl)c(-c3ccc(Cl)s3)n2)cc1,"binding, competition with immobilised ligand",1 µM,23%
CN(CCCC(F)(F)F)c1nccc(-c2cnn3ncccc23)n1,binding,1 µM,100%
CC(C)CC(=O)N1CCc2nc(-c3ccc(Br)cc3)nc(N(C)Cc3ccccc3)c2C1,"cell-free assay, competition with immobilised ligand",0.1 µM,100%
O=C(NCCCN1CCOCC1)c1ccc(Nc2nccc(-c3cc4ccccc4s3)n2)cc1,"binding, competition with immobilised ligand",1 µM,75%
COc1ccnn2ncc(-c3ccnc(N(C)C)n3)c12,binding,1 µM,100%
O=C(Nc1ccc(Oc2ccc(F)cc2)cc1)N1CCc2ncccc2[C@H]1c1ccc(F)cc1,"cell-free assay, competition with immobilised ligand",1 µM,65%
O=C(Nc1c[nH]nc1C(=O)NC1CCNCC1)c1cc(F)cc(F)c1,"binding, competition with immobilised ligand",1 µM,12%
